ChEMBL document CHEMBL2417509, “Synthesis and biological evaluation of prodigiosene conjugates of porphyrin, estrone and 4-hydroxytamoxifen” (2013)
Active and inactive are the calls of the source. No cut-off for these calls is given here.

How the values were obtained:
MDA-MB-468 = assay: Cytotoxicity against human MDA-MB-468 cells after 2 days by sulforhodamine B assay; assay type: functional; details: MDA-MB-468, 48 h
In short: (§1)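 NCI60 multi-dose screen, 59 human tumour lines available. Cells exposed to compound across a 5-log mol/L concentration range for 2 days, then fixed and stained with sulphorhodamine B, optical density read. Growth inhibition calculated against time-zero control and untreated cells. GI50 derived from the dose series, average of two replicates.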

MCF7 = assay: Cytotoxicity against human ER positive MCF7 cells assessed as cell viability at 1 uM after 72 hrs by MTT assay; assay type: functional, cell-based
In short: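 Lines kept in DMEM with 10% fetal bovine serum and 1% penicillin/streptomycin at 37 °C, 5% CO2. Compound applied at 1 µM for 72 h, then standard MTT reduction read-out. Viability given as mean percentage of formazan formed by treated cells relative to mock-treated cells (0.1% DMSO). Run in quadruplicate, standard error, Student's t-test.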

SF-539 = assay: Cytotoxicity against human SF539 cells after 2 days by sulforhodamine B assay; assay type: functional; details: SF-539, 48 h; in short: as §1
SW-620 = assay: Cytotoxicity against human SW620 cells after 2 days by sulforhodamine B assay; assay type: functional; details: SW-620, 48 h
In short: (§2)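 NCI DTP NCI60 multi-dose screen (59 human tumour lines available). Cells exposed to compound over a 5-log mol/L concentration range for 2 days, then fixed and stained with sulphorhodamine B, with optical density read. Growth inhibition calculated relative to time-zero cells and untreated cells, giving GI50 (half-maximal growth inhibition concentration). Average of two replicates.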

HT-29 = assay: Cytotoxicity against human HT-29 cells after 2 days by sulforhodamine B assay; assay type: functional; details: HT-29, 48 h; in short: as §1
RPMI-8226 = assay: Cytotoxicity against human RPMI8226 cells after 2 days by sulforhodamine B assay; assay type: functional; details: RPMI-8226, 48 h; in short: as §1
HOP-92 = assay: Cytotoxicity against human HOP92 cells after 2 days by sulforhodamine B assay; assay type: functional; details: HOP-92, 48 h; in short: as §1
DU-145 = assay: Cytotoxicity against human DU145 cells after 2 days by sulforhodamine B assay; assay type: functional; details: DU-145, 48 h; in short: as §1
MDA-MB-231 = assay: Cytotoxicity against human MDA-MB-231 cells after 2 days by sulforhodamine B assay; assay type: functional; details: MDA-MB-231, 48 h; in short: as §1
U-251 = assay: Cytotoxicity against human U251 cells after 2 days by sulforhodamine B assay; assay type: functional; details: U-251, 48 h; in short: as §2
A549 = assay: Cytotoxicity against human A549/ATCC cells after 2 days by sulforhodamine B assay; assay type: functional; details: A549, 48 h; in short: as §1
HCC 2998 = assay: Cytotoxicity against human HCC2998 cells after 2 days by sulforhodamine B assay; assay type: functional; details: HCC 2998, 48 h; in short: as §1
TK-10 = assay: Cytotoxicity against human TK10 cells after 2 days by sulforhodamine B assay; assay type: functional; details: TK-10, 48 h; in short: as §2
786-0 = assay: Cytotoxicity against human 786-0 cells after 2 days by sulforhodamine B assay; assay type: functional; details: 786-0, 48 h; in short: as §1
PC-3 = assay: Cytotoxicity against human PC3 cells after 2 days by sulforhodamine B assay; assay type: functional; details: PC-3, 48 h; in short: as §1
T47D = assay: Cytotoxicity against human T47D cells after 2 days by sulforhodamine B assay; assay type: functional; details: 48 h; in short: as §2
CAKI-1 = assay: Cytotoxicity against human CAKI-1 cells after 2 days by sulforhodamine B assay; assay type: functional; details: CAKI-1, 48 h; in short: as §1
ACHN = assay: Cytotoxicity against human ACHN cells after 2 days by sulforhodamine B assay; assay type: functional; details: 48 h; in short: as §1
SNB-75 = assay: Cytotoxicity against human SNB75 cells after 2 days by sulforhodamine B assay; assay type: functional; details: SNB-75, 48 h; in short: as §2
NCI-H522 = assay: Cytotoxicity against human NCI-H522 cells after 2 days by sulforhodamine B assay; assay type: functional; details: NCI-H522, 48 h; in short: as §1
RXF 393 = assay: Cytotoxicity against human RXF393 cells after 2 days by sulforhodamine B assay; assay type: functional; details: RXF 393, 48 h; in short: as §1
MOLT-4 = assay: Cytotoxicity against human MOLT4 cells after 2 days by sulforhodamine B assay; assay type: functional; details: MOLT-4, 48 h; in short: as §1
Malme-3M = assay: Cytotoxicity against human MALME-3M cells after 2 days by sulforhodamine B assay; assay type: functional; details: 48 h; in short: as §1
SNB-19 = assay: Cytotoxicity against human SNB19 cells after 2 days by sulforhodamine B assay; assay type: functional; details: SNB-19, 48 h; in short: as §2
SF-268 = assay: Cytotoxicity against human SF268 cells after 2 days by sulforhodamine B assay; assay type: functional; details: SF-268, 48 h; in short: as §1
A498 = assay: Cytotoxicity against human A498 cells after 2 days by sulforhodamine B assay; assay type: functional; details: A498, 48 h; in short: as §1
[1] = Cytotoxicity against human Hs578T cells after 2 days by sulforhodamine B assay; assay type: functional; details: Hs-578T, 48 h; in short: as §1
IGROV-1 = assay: Cytotoxicity against human IGROV1 cells after 2 days by sulforhodamine B assay; assay type: functional; details: IGROV-1, 48 h; in short: as §1
COLO 205 = assay: Cytotoxicity against human COLO205 cells after 2 days by sulforhodamine B assay; assay type: functional; details: COLO 205, 48 h; in short: as §1
[2] = Cytotoxicity against human NCI-ADR-RES cells after 2 days by sulforhodamine B assay; assay type: functional; details: 48 h; in short: as §1
[3] = read-out: LC50 (the source's name)

CC/C(=C(/c1ccc(OCCN(C)C)cc1)c1ccc(OC(=O)CCCCCCCCC(=O)C2=C(C)/C(=C/c3[nH]c(-c4ccc[nH]4)cc3OC)N=C2C)cc1)c1ccccc1
GI50 (MDA-MB-468): 3.63 µM | LC50 (MDA-MB-468): > 100 µM | TGI (MDA-MB-468): > 100 µM | Activity (MCF7): inactive | GI50 (SF-539): 12 µM | LC50 (SF-539): > 100 µM | TGI (SF-539): 50.1 µM | GI50 (SW-620): 3.72 µM | LC50 (concentration killing 50% of cells) (SW-620): 56.2 µM | TGI (SW-620): 14.1 µM | GI50 (HT-29): 5.13 µM | LC50 (HT-29): > 100 µM | TGI (HT-29): > 100 µM | GI50 (RPMI-8226): 3.72 µM | LC50 (concentration killing 50% of cells present at time zero) (RPMI-8226): > 100 µM | TGI (RPMI-8226): > 100 µM | GI50 (HOP-92): 1.95 µM | CC50 (HOP-92; [3]): > 100 µM | GI50 (DU-145): 8.13 µM | LC50 (concentration killing 50% of starting cells) (DU-145): > 100 µM | TGI (DU-145): > 100 µM | GI50 (MDA-MB-231): 3.39 µM | LC50 (MDA-MB-231): > 100 µM | TGI (MDA-MB-231): 18.2 µM | GI50 (U-251): 6.61 µM | LC50 (U-251): > 100 µM | TGI (U-251): > 100 µM | GI50 (A549): 4.17 µM | LC50 (concentration giving 50% net cell kill) (A549): > 100 µM | TGI (A549): > 100 µM | GI50 (HCC 2998): > 100 µM | LC50 (50% lethal concentration) (HCC 2998): > 100 µM | TGI (HCC 2998): > 100 µM | GI50 (TK-10): 20.9 µM | LC50 (TK-10): > 100 µM | TGI (TK-10): > 100 µM | GI50 (786-0): 5.25 µM | LC50 (concentration killing 50% of cells) (786-0): > 100 µM | TGI (786-0): > 100 µM | GI50 (PC-3): 5.89 µM | LC50 (concentration killing 50% of cells) (PC-3): > 100 µM | TGI (PC-3): > 100 µM | GI50 (T47D): 3.55 µM | LC50 (concentration killing 50% of cells) (T47D): > 100 µM | TGI (T47D): > 100 µM | GI50 (CAKI-1): 6.92 µM | LC50 (concentration killing 50% of the cells present at time zero) (CAKI-1): > 100 µM | TGI (CAKI-1): > 100 µM | GI50 (ACHN): 7.76 µM | LC50 (concentration killing 50% of cells) (ACHN): > 100 µM | TGI (ACHN): > 100 µM | GI50 (SNB-75): 4.17 µM | LC50 (concentration killing 50% of starting cells) (SNB-75): > 100 µM | TGI (SNB-75): > 100 µM | GI50 (NCI-H522): 21.4 µM | LC50 (NCI-H522): > 100 µM | TGI (NCI-H522): > 100 µM | GI50 (RXF 393): 13.8 µM | LC50 (concentration killing 50% of cells) (RXF 393): > 100 µM | TGI (RXF 393): > 100 µM | GI50 (MOLT-4): 5.13 µM | TGI (MOLT-4): > 100 µM | CC50 (MOLT-4; [3]): > 100 µM | GI50 (Malme-3M): 40.7 µM | LC50 (Malme-3M): > 100 µM | TGI (Malme-3M): > 100 µM | GI50 (SNB-19): 6.31 µM | TGI (SNB-19): > 100 µM | CC50 (SNB-19; [3]): > 100 µM | GI50 (SF-268): 6.61 µM | LC50 (concentration killing 50% of cells) (SF-268): > 100 µM | TGI (SF-268): > 100 µM | GI50 (A498): 15.1 µM | LC50 (A498): > 100 µM | TGI (A498): 72.4 µM | GI50 [1]: 4.79 µM | TGI [1]: 85.1 µM | CC50 [1, 3]: > 100 µM | GI50 (IGROV-1): 22.9 µM | LC50 (IGROV-1): > 100 µM | TGI (IGROV-1): > 100 µM | GI50 (COLO 205): 8.13 µM | LC50 (concentration killing 50% of cells) (COLO 205): > 100 µM | TGI (COLO 205): 77.6 µM | GI50 [2]: 31.6 µM | TGI [2]: > 100 µM | CC50 [2, 3]: > 100 µM
